ChEMBL document CHEMBL1255475, “Mutant prevention concentrations of four carbapenems against gram-negative rods” (2010)
In brackets after ≈: the same amount, converted by molar mass.

Assays:
Assay type in all cases: functional
Acinetobacter baumannii [1] = assay: Antibacterial activity against Acinetobacter baumannii A898 assessed as mutant prevention concentration after overnight incubation
Acinetobacter baumannii [2] = assay: Antibacterial activity against Acinetobacter baumannii A929 assessed as mutant prevention concentration after overnight incubation
Klebsiella pneumoniae [3] = assay: Antibacterial activity against beta-lactamase-positive ESBL-positive Klebsiella pneumoniae E476 assessed as mutant prevention concentration after overnight incubation
Method in brief: (§1)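 Overnight growth on blood trypticase soy agar (35°C, air) was resuspended in 0.9% saline and counted on drug-free Mueller-Hinton agar. […] Colonies were retested by agar dilution to confirm mutants. MPC was the lowest concentration preventing resistant-mutant growth.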

Klebsiella pneumoniae [4] = assay: Antibacterial activity against beta-lactamase-positive ESBL-negative Klebsiella pneumoniae E509 assessed as mutant prevention concentration after overnight incubation; method in brief: as §1
Klebsiella pneumoniae [5] = assay: Antibacterial activity against beta-lactamase-positive ESBL-negative Klebsiella pneumoniae E473 assessed as mutant prevention concentration after overnight incubation; method in brief: as §1
Klebsiella pneumoniae [6] = assay: Antibacterial activity against beta-lactamase-positive ESBL-positive Klebsiella pneumoniae E478 assessed as mutant prevention concentration after overnight incubation; method in brief: as §1
Klebsiella pneumoniae [7] = assay: Antibacterial activity against beta-lactamase-negative Klebsiella pneumoniae E417 assessed as mutant prevention concentration after overnight incubation
Pseudomonas aeruginosa [8] = assay: Antibacterial activity against Pseudomonas aeruginosa P356 assessed as mutant prevention concentration after overnight incubation
Pseudomonas aeruginosa [9] = assay: Antibacterial activity against Pseudomonas aeruginosa P335 assessed as mutant prevention concentration after overnight incubation
Pseudomonas aeruginosa [10] = assay: Antibacterial activity against Pseudomonas aeruginosa P320 assessed as mutant prevention concentration after overnight incubation
Pseudomonas aeruginosa [11] = assay: Antibacterial activity against Pseudomonas aeruginosa P322 assessed as mutant prevention concentration after overnight incubation
Pseudomonas aeruginosa [12] = assay: Antibacterial activity against Pseudomonas aeruginosa P323 assessed as mutant prevention concentration after overnight incubation
Pseudomonas aeruginosa [13] = assay: Antibacterial activity against Pseudomonas aeruginosa P353 assessed as mutant prevention concentration after overnight incubation
Pseudomonas aeruginosa [14] = assay: Antibacterial activity against Pseudomonas aeruginosa P365 assessed as mutant prevention concentration after overnight incubation
Pseudomonas aeruginosa [15] = assay: Antibacterial activity against Pseudomonas aeruginosa P358 assessed as mutant prevention concentration after overnight incubation
Pseudomonas aeruginosa [16] = assay: Antibacterial activity against Pseudomonas aeruginosa P376 assessed as mutant prevention concentration after overnight incubation
Pseudomonas aeruginosa [17] = assay: Antibacterial activity against Pseudomonas aeruginosa P326 assessed as mutant prevention concentration after overnight incubation
Acinetobacter baumannii [18] = assay: Antibacterial activity against Acinetobacter baumannii A848 assessed as mutant prevention concentration after overnight incubation
Acinetobacter baumannii [19] = assay: Antibacterial activity against Acinetobacter baumannii A850 assessed as mutant prevention concentration after overnight incubation
Acinetobacter baumannii [20] = assay: Antibacterial activity against Acinetobacter baumannii A910 assessed as mutant prevention concentration after overnight incubation
Escherichia coli [21] = assay: Antibacterial activity against beta-lactamase-negative Escherichia coli E350 assessed as mutant prevention concentration after overnight incubation
Escherichia coli [22] = assay: Antibacterial activity against beta-lactamase-negative Escherichia coli E409 assessed as mutant prevention concentration after overnight incubation
Escherichia coli [23] = assay: Antibacterial activity against beta-lactamase-positive ESBL-negative Escherichia coli E412 assessed as mutant prevention concentration after overnight incubation; method in brief: as §1
Escherichia coli [24] = assay: Antibacterial activity against beta-lactamase-positive ESBL-negative Escherichia coli E415 assessed as mutant prevention concentration after overnight incubation; method in brief: as §1
Escherichia coli [25] = assay: Antibacterial activity against beta-lactamase-positive ESBL-negative Escherichia coli E437 assessed as mutant prevention concentration after overnight incubation; method in brief: as §1
Escherichia coli [26] = assay: Antibacterial activity against beta-lactamase-positive ESBL-negative Escherichia coli E484 assessed as mutant prevention concentration after overnight incubation; method in brief: as §1
Klebsiella pneumoniae [27] = assay: Antibacterial activity against beta-lactamase-positive ESBL-negative Klebsiella pneumoniae E477 incubated up to 7 days by agar dilution method; conditions: E477, 168 h
Klebsiella pneumoniae [28] = assay: Antibacterial activity against beta-lactamase-positive ESBL-positive Klebsiella pneumoniae E478 incubated up to 7 days by agar dilution method; conditions: E478, 168 h
Klebsiella pneumoniae [29] = assay: Antibacterial activity against beta-lactamase-positive ESBL-negative Klebsiella pneumoniae E481 incubated up to 7 days by agar dilution method; conditions: E481, 168 h
Klebsiella pneumoniae [30] = assay: Antibacterial activity against beta-lactamase-negative Klebsiella pneumoniae E420 incubated up to 7 days by agar dilution method; conditions: E420, 168 h
Method in brief: (§2)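 MIC by CLSI agar dilution, with quality-control strains in each run. Beta-lactamase status was set by 30 μg cefazolin Kirby-Bauer disk diffusion. ESBL status was set by cefotaxime and ceftazidime disks (30 μg) with and without clavulanic acid (10 μg).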

Klebsiella pneumoniae [31] = assay: Antibacterial activity against beta-lactamase-positive ESBL-positive Klebsiella pneumoniae E453 incubated up to 7 days by agar dilution method; conditions: E453, 168 h; method in brief: as §2
Klebsiella pneumoniae [32] = assay: Antibacterial activity against beta-lactamase-positive ESBL-negative Klebsiella pneumoniae E511 incubated up to 7 days by agar dilution method; conditions: E511, 168 h
Escherichia coli [33] = assay: Antibacterial activity against beta-lactamase-negative Escherichia coli E348 incubated up to 7 days by agar dilution method; conditions: E348, 168 h
Escherichia coli [34] = assay: Antibacterial activity against beta-lactamase-positive ESBL-negative Escherichia coli E437 incubated up to 7 days by agar dilution method; conditions: E437, 168 h; method in brief: as §2
Escherichia coli [35] = assay: Antibacterial activity against beta-lactamase-negative Escherichia coli E424 […] by agar dilution method
Escherichia coli [36] = assay: Antibacterial activity against beta-lactamase-positive ESBL-positive Escherichia coli E446 incubated up to 7 days by agar dilution method; conditions: E446, 168 h; method in brief: as §2
Escherichia coli [37] = assay: Antibacterial activity against beta-lactamase-positive ESBL-negative Escherichia coli E430 incubated up to 7 days by agar dilution method; conditions: E430, 168 h; method in brief: as §2
Escherichia coli [38] = assay: Antibacterial activity against beta-lactamase-positive ESBL-positive Escherichia coli E451 incubated up to 7 days by agar dilution method; conditions: E451, 168 h; method in brief: as §2
Escherichia coli [39] = assay: Antibacterial activity against beta-lactamase-positive ESBL-positive Escherichia coli E465 incubated up to 7 days by agar dilution method; conditions: E465, 168 h; method in brief: as §2
Klebsiella pneumoniae [40] = assay: Antibacterial activity against beta-lactamase-negative Klebsiella pneumoniae E357 incubated up to 7 days by agar dilution method; conditions: E357, 168 h
Klebsiella pneumoniae [41] = assay: Antibacterial activity against beta-lactamase-negative Klebsiella pneumoniae E358 incubated up to 7 days by agar dilution method; conditions: E358, 168 h
Klebsiella pneumoniae [42] = assay: Antibacterial activity against beta-lactamase-negative Klebsiella pneumoniae E419 incubated up to 7 days by agar dilution method; conditions: E419, 168 h
Klebsiella pneumoniae [43] = assay: Antibacterial activity against beta-lactamase-negative Klebsiella pneumoniae E362 incubated up to 7 days by agar dilution method; conditions: E362, 168 h
Klebsiella pneumoniae [44] = assay: Antibacterial activity against beta-lactamase-positive ESBL-positive Klebsiella pneumoniae E476 incubated up to 7 days by agar dilution method; conditions: E476, 168 h

## C[C@@H](O)[C@H]1C(=O)N2C(C(=O)O)=C(SCCNC=N)C[C@H]12 [IMIPENEM ANHYDROUS]
Acinetobacter baumannii [1]
  MPC: 4 µg/mL
Acinetobacter baumannii [2]
  MPC: 1 µg/mL
Klebsiella pneumoniae [3]
  MPC: >16 µg/mL
Klebsiella pneumoniae [4]
  MPC: >32 µg/mL
Klebsiella pneumoniae [5]
  MPC: 16 µg/mL
Klebsiella pneumoniae [6]
  MPC: 16 µg/mL
Klebsiella pneumoniae [7]
  MPC: 0.5 µg/mL
Pseudomonas aeruginosa [8]
  MPC: >32 µg/mL
Pseudomonas aeruginosa [9]
  MPC: 32 µg/mL
Pseudomonas aeruginosa [10]
  MPC: 32 µg/mL
Pseudomonas aeruginosa [11]
  MPC: 32 µg/mL
Pseudomonas aeruginosa [12]
  MPC: 64 µg/mL
Pseudomonas aeruginosa [13]
  MPC: 64 µg/mL
Pseudomonas aeruginosa [14]
  MPC: 16 µg/mL
Pseudomonas aeruginosa [15]
  MPC: 128 µg/mL
Pseudomonas aeruginosa [16]
  MPC: 64 µg/mL
Pseudomonas aeruginosa [17]
  MPC: 32 µg/mL
Acinetobacter baumannii [18]
  MPC: 8 µg/mL
Acinetobacter baumannii [19]
  MPC: 8 µg/mL
Acinetobacter baumannii [20]
  MPC: 8 µg/mL
Escherichia coli [21]
  MPC: 2 µg/mL
Escherichia coli [22]
  MPC: 1 µg/mL
Escherichia coli [23]
  MPC: 1 µg/mL
Escherichia coli [24]
  MPC: 0.5 µg/mL
Escherichia coli [25]
  MPC: 1 µg/mL
Escherichia coli [26]
  MPC: >16 µg/mL

## C[C@@H](O)[C@H]1C(=O)N2C(C(=O)O)=C(S[C@@H]3CN[C@H](C(=O)N(C)C)C3)[C@H](C)[C@H]12 [MEROPENEM]
Klebsiella pneumoniae [27]
  MIC: 2 µg/mL (≈ 5.22 µM)
Klebsiella pneumoniae [28]
  MIC: 2 µg/mL (≈ 5.22 µM)
Klebsiella pneumoniae [29]
  MIC: 1 µg/mL (≈ 2.61 µM)
Klebsiella pneumoniae [30]
  MIC: 0.03 µg/mL (≈ 0.0782 µM)
Klebsiella pneumoniae [31]
  MIC: 0.06 µg/mL (≈ 0.156 µM)
Klebsiella pneumoniae [32]
  MIC: 4 µg/mL (≈ 10.4 µM)
Escherichia coli [33]
  MIC: 0.03 µg/mL (≈ 0.0782 µM)
Escherichia coli [34]
  MIC: 0.06 µg/mL (≈ 0.156 µM)
Escherichia coli [35]
  MIC: 0.03 µg/mL (≈ 0.0782 µM)
Escherichia coli [36]
  MIC: 0.03 µg/mL (≈ 0.0782 µM)
Escherichia coli [37]
  MIC: 0.03 µg/mL (≈ 0.0782 µM)
Escherichia coli [38]
  MIC: 0.03 µg/mL (≈ 0.0782 µM)
Escherichia coli [39]
  MIC: 0.06 µg/mL (≈ 0.156 µM)
Klebsiella pneumoniae [40]
  MIC: 0.03 µg/mL (≈ 0.0782 µM)
Klebsiella pneumoniae [41]
  MIC: 0.03 µg/mL (≈ 0.0782 µM)
Klebsiella pneumoniae [42]
  MIC: 0.06 µg/mL (≈ 0.156 µM)
Klebsiella pneumoniae [43]
  MIC: 0.06 µg/mL (≈ 0.156 µM)
Klebsiella pneumoniae [44]
  MIC: 4 µg/mL (≈ 10.4 µM)
Acinetobacter baumannii [1]
  MPC: 8 µg/mL
Acinetobacter baumannii [2]
  MPC: 4 µg/mL
Klebsiella pneumoniae [3]
  MPC: >64 µg/mL
Klebsiella pneumoniae [4]
  MPC: >64 µg/mL
Klebsiella pneumoniae [5]
  MPC: 16 µg/mL
Klebsiella pneumoniae [6]
  MPC: 8 µg/mL
Klebsiella pneumoniae [7]
  MPC: 0.06 µg/mL
Pseudomonas aeruginosa [8]
  MPC: >4 µg/mL
Pseudomonas aeruginosa [9]
  MPC: 32 µg/mL
Pseudomonas aeruginosa [10]
  MPC: >8 µg/mL
Pseudomonas aeruginosa [11]
  MPC: 16 µg/mL
Pseudomonas aeruginosa [12]
  MPC: 4 µg/mL
Pseudomonas aeruginosa [13]
  MPC: 8 µg/mL
Pseudomonas aeruginosa [14]
  MPC: 8 µg/mL
Pseudomonas aeruginosa [15]
  MPC: 32 µg/mL
Pseudomonas aeruginosa [16]
  MPC: 16 µg/mL
Pseudomonas aeruginosa [17]
  MPC: 64 µg/mL
Acinetobacter baumannii [18]
  MPC: 32 µg/mL
Acinetobacter baumannii [19]
  MPC: 16 µg/mL
Acinetobacter baumannii [20]
  MPC: 4 µg/mL
Escherichia coli [21]
  MPC: 0.06 µg/mL
Escherichia coli [22]
  MPC: 0.06 µg/mL
Escherichia coli [23]
  MPC: 0.25 µg/mL
Escherichia coli [24]
  MPC: 0.125 µg/mL
Escherichia coli [25]
  MPC: 0.125 µg/mL
Escherichia coli [26]
  MPC: 16 µg/mL
